Results as given in ChEMBL document CHEMBL4665627 (Eur J Med Chem, 2019).
Converted amounts (≈) assume the structure as drawn.

Experiments:
Format in all cases: functional
Pseudomonas aeruginosa [1] = test: Antibacterial activity against Pseudomonas aeruginosa assessed as inhibition of bacterial growth after 24 hrs by CLSI protocol based two fold serial dilution method
Method in brief: (§1)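 Two-fold serial broth dilution in 96-well plates following CLSI; MIC (mM) taken as the lowest concentration giving complete growth inhibition; MIC values from three independent experiments.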

Candida parapsilosis = test: Antifungal activity against Candida parapsilosis ATCC 22019 assessed as inhibition of fungal growth after 24 hrs by CLSI protocol based two fold serial dilution method; conditions: Lodderomyces parapsilosis; method in brief: as §1
Aspergillus fumigatus = test: Antifungal activity against Aspergillus fumigatus assessed as inhibition of fungal growth after 24 hrs by CLSI protocol based two fold serial dilution method; method in brief: as §1
Candida tropicalis = test: Antifungal activity against Candida tropicalis assessed as inhibition of fungal growth after 24 hrs by CLSI protocol based two fold serial dilution method; method in brief: as §1
Candida albicans [2] = test: Antifungal activity against Candida albicans ATCC 90023 assessed as inhibition of fungal growth after 24 hrs by CLSI protocol based two fold serial dilution method; method in brief: as §1
Candida albicans [3] = test: Antifungal activity against Candida albicans assessed as inhibition of fungal growth after 24 hrs by CLSI protocol based two fold serial dilution method; method in brief: as §1
Acinetobacter baumannii = test: Antibacterial activity against Acinetobacter baumannii assessed as inhibition of bacterial growth after 24 hrs by CLSI protocol based two fold serial dilution method; method in brief: as §1
Pseudomonas aeruginosa [4] = test: Antibacterial activity against Pseudomonas aeruginosa ATCC 27853 assessed as inhibition of bacterial growth after 24 hrs by CLSI protocol based two fold serial dilution method; method in brief: as §1
Escherichia coli [5] = test: Antibacterial activity against Escherichia coli ATCC 25922 assessed as inhibition of bacterial growth after 24 hrs by CLSI protocol based two fold serial dilution method; method in brief: as §1
Escherichia coli [6] = test: Antibacterial activity against Escherichia coli assessed as inhibition of bacterial growth after 24 hrs by CLSI protocol based two fold serial dilution method; method in brief: as §1
Klebsiella pneumoniae = test: Antibacterial activity against Klebsiella pneumoniae assessed as inhibition of bacterial growth after 24 hrs by CLSI protocol based two fold serial dilution method; method in brief: as §1
Staphylococcus aureus [7] = test: Antibacterial activity against Staphylococcus aureus ATCC 29213 assessed as inhibition of bacterial growth after 24 hrs by CLSI protocol based two fold serial dilution method
Staphylococcus aureus [8] = test: Antibacterial activity against Staphylococcus aureus ATCC 25923 assessed as inhibition of bacterial growth after 24 hrs by CLSI protocol based two fold serial dilution method; method in brief: as §1
Staphylococcus aureus [9] = test: Antibacterial activity against Staphylococcus aureus assessed as inhibition of bacterial growth after 24 hrs by CLSI protocol based two fold serial dilution method; method in brief: as §1
Enterococcus faecalis = test: Antibacterial activity against Enterococcus faecalis assessed as inhibition of bacterial growth after 24 hrs by CLSI protocol based two fold serial dilution method; method in brief: as §1
Staphylococcus aureus [10] = test: Antibacterial activity against methicillin-resistant Staphylococcus aureus N315 assessed as inhibition of bacterial growth after 24 hrs by CLSI protocol based two fold serial dilution method

| Compound | MIC (Pseudomonas aeruginosa [1]) | MIC (Candida parapsilosis) | MIC (Aspergillus fumigatus) | MIC (Candida tropicalis) | MIC (Candida albicans [2]) | MIC (Candida albicans [3]) | MIC (Acinetobacter baumannii) | MIC (Pseudomonas aeruginosa [4]) | MIC (Escherichia coli [5]) | MIC (Escherichia coli [6]) | MIC (Klebsiella pneumoniae) | MIC (Staphylococcus aureus [7]) | MIC (Staphylococcus aureus [8]) | MIC (Staphylococcus aureus [9]) | MIC (Enterococcus faecalis) | MIC (Staphylococcus aureus [10]) |
| --- | --- | --- | --- | --- | --- | --- | --- | --- | --- | --- | --- | --- | --- | --- | --- | --- |
| CCn1cc(-c2csc(N)n2)c(=O)c2cc(N3CCNCC3)c(Cl)cc21 | 41 µM (≈ 16 µg/mL) | 1320 µM (≈ 513 µg/mL) | 164 µM (≈ 63.9 µg/mL) | 329 µM (≈ 128 µg/mL) | 164 µM (≈ 63.9 µg/mL) | 329 µM (≈ 128 µg/mL) | 1320 µM (≈ 513 µg/mL) | 658 µM (≈ 257 µg/mL) | 164 µM (≈ 63.9 µg/mL) | 329 µM (≈ 128 µg/mL) | 164 µM (≈ 63.9 µg/mL) | 329 µM (≈ 128 µg/mL) | 82 µM (≈ 32 µg/mL) | 82 µM (≈ 32 µg/mL) | 329 µM (≈ 128 µg/mL) | 658 µM (≈ 257 µg/mL) |
| CCCCCCCCCCN1CCN(c2cc3c(cc2F)c(=O)c(-c2csc(N)n2)cn3CC)CC1 | 499 µM (≈ 256 µg/mL) | 249 µM (≈ 128 µg/mL) | 125 µM (≈ 64.2 µg/mL) | 499 µM (≈ 256 µg/mL) | 997 µM (≈ 512 µg/mL) | 997 µM (≈ 512 µg/mL) | 249 µM (≈ 128 µg/mL) | 249 µM (≈ 128 µg/mL) | 499 µM (≈ 256 µg/mL) | 499 µM (≈ 256 µg/mL) | 499 µM (≈ 256 µg/mL) | 997 µM (≈ 512 µg/mL) | 499 µM (≈ 256 µg/mL) | 499 µM (≈ 256 µg/mL) | 499 µM (≈ 256 µg/mL) | 997 µM (≈ 512 µg/mL) |
| CCN1CCN(c2cc3c(cc2F)c(=O)c(-c2csc(N)n2)cn3CC)CC1 | 319 µM (≈ 128 µg/mL) | 80 µM (≈ 32.1 µg/mL) | 160 µM (≈ 64.2 µg/mL) | 40 µM (≈ 16.1 µg/mL) | 319 µM (≈ 128 µg/mL) | 319 µM (≈ 128 µg/mL) | 319 µM (≈ 128 µg/mL) | 160 µM (≈ 64.2 µg/mL) | 160 µM (≈ 64.2 µg/mL) | 319 µM (≈ 128 µg/mL) | 160 µM (≈ 64.2 µg/mL) | 638 µM (≈ 256 µg/mL) | 80 µM (≈ 32.1 µg/mL) | 319 µM (≈ 128 µg/mL) | 319 µM (≈ 128 µg/mL) | 319 µM (≈ 128 µg/mL) |
| C=CCN1CCN(c2cc3c(cc2F)c(=O)c(-c2csc(N)n2)cn3CC)CC1 | 155 µM (≈ 64.1 µg/mL) | 155 µM (≈ 64.1 µg/mL) | 77 µM (≈ 31.8 µg/mL) | 155 µM (≈ 64.1 µg/mL) | 77 µM (≈ 31.8 µg/mL) | 77 µM (≈ 31.8 µg/mL) | 77 µM (≈ 31.8 µg/mL) | 155 µM (≈ 64.1 µg/mL) | 155 µM (≈ 64.1 µg/mL) | 77 µM (≈ 31.8 µg/mL) | 77 µM (≈ 31.8 µg/mL) | 39 µM (≈ 16.1 µg/mL) | 19 µM (≈ 7.86 µg/mL) | 155 µM (≈ 64.1 µg/mL) | 155 µM (≈ 64.1 µg/mL) | 78 µM (≈ 32.3 µg/mL) |
| CCn1cc(-c2csc(N)n2)c(=O)c2cc(F)c(N3CCN(C=O)CC3)cc21 | 638 µM (≈ 256 µg/mL) | 160 µM (≈ 64.2 µg/mL) | 638 µM (≈ 256 µg/mL) | 638 µM (≈ 256 µg/mL) | 166 µM (≈ 66.6 µg/mL) | 160 µM (≈ 64.2 µg/mL) | 319 µM (≈ 128 µg/mL) | 80 µM (≈ 32.1 µg/mL) | 160 µM (≈ 64.2 µg/mL) | 638 µM (≈ 256 µg/mL) | 319 µM (≈ 128 µg/mL) | 638 µM (≈ 256 µg/mL) | 160 µM (≈ 64.2 µg/mL) | 638 µM (≈ 256 µg/mL) | 319 µM (≈ 128 µg/mL) | 638 µM (≈ 256 µg/mL) |
| CCn1cc(-c2csc(N)n2)c(=O)c2cc(F)c(N3CCNCC3)cc21 | 21 µM (≈ 7.84 µg/mL) | 343 µM (≈ 128 µg/mL) | 343 µM (≈ 128 µg/mL) | 685 µM (≈ 256 µg/mL) | 171 µM (≈ 63.9 µg/mL) | 171 µM (≈ 63.9 µg/mL) | 343 µM (≈ 128 µg/mL) | 343 µM (≈ 128 µg/mL) | 343 µM (≈ 128 µg/mL) | 171 µM (≈ 63.9 µg/mL) | 171 µM (≈ 63.9 µg/mL) | 343 µM (≈ 128 µg/mL) | 171 µM (≈ 63.9 µg/mL) | 86 µM (≈ 32.1 µg/mL) | 171 µM (≈ 63.9 µg/mL) | 171 µM (≈ 63.9 µg/mL) |
| OC(Cn1cncn1)(Cn1cncn1)c1ccc(F)cc1F [FLUCONAZOLE] |  | 13 µM (≈ 3.98 µg/mL) | 836 µM (≈ 256 µg/mL) | 26 µM (≈ 7.96 µg/mL) | 7 µM (≈ 2.14 µg/mL) | 13 µM (≈ 3.98 µg/mL) |  |  |  |  |  |  |  |  |  |  |
| CCn1cc(-c2csc(N)n2)c(=O)c2cc(F)c(N3CCN(Cc4ccc(F)cc4)CC3)cc21 | 1060 µM (≈ 512 µg/mL) | 67 µM (≈ 32.3 µg/mL) | 266 µM (≈ 128 µg/mL) | 133 µM (≈ 64 µg/mL) | 17 µM (≈ 8.19 µg/mL) | 133 µM (≈ 64 µg/mL) | 266 µM (≈ 128 µg/mL) | 67 µM (≈ 32.3 µg/mL) | 33 µM (≈ 15.9 µg/mL) | 67 µM (≈ 32.3 µg/mL) | 266 µM (≈ 128 µg/mL) | 532 µM (≈ 256 µg/mL) | 133 µM (≈ 64 µg/mL) | 133 µM (≈ 64 µg/mL) | 67 µM (≈ 32.3 µg/mL) | 67 µM (≈ 32.3 µg/mL) |
| CCn1cc(-c2csc(N)n2)c(=O)c2cc(F)c(N3CCN(Cc4ccc(Cl)c(Cl)c4)CC3)cc21 | 482 µM (≈ 257 µg/mL) | 8 µM (≈ 4.26 µg/mL) | 241 µM (≈ 128 µg/mL) | 482 µM (≈ 257 µg/mL) | 482 µM (≈ 257 µg/mL) | 482 µM (≈ 257 µg/mL) | 482 µM (≈ 257 µg/mL) | 241 µM (≈ 128 µg/mL) | 15 µM (≈ 7.99 µg/mL) | 241 µM (≈ 128 µg/mL) | 241 µM (≈ 128 µg/mL) | 241 µM (≈ 128 µg/mL) | 241 µM (≈ 128 µg/mL) | 482 µM (≈ 257 µg/mL) | 30 µM (≈ 16 µg/mL) | 15 µM (≈ 7.99 µg/mL) |
